From ChEMBL document CHEMBL1135573, “New stereocontrolled synthesis and biological evaluation of 5-(1'-hydroxyalkyl)-3-methylidenetetrahydro-2-furanones as potential cytotoxic agents” (J Med Chem, 2002)
pIC50: −log10 of the molar value.

What was measured:
[1] = Partition coefficient (logP); type: physicochemical; conditions: octanol/water
In short: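 log P (1-octanol/water) computed with a standard software package. For one analogue it was also measured by a spectrophotometric method.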

[2] = tested on: HL-60; experiment: Compound was evaluated for in vitro cytotoxic activity against human HL-60 leukemia cell line; type: functional, cell-based
[3] = tested on: L1210; experiment: Compound was evaluated for in vitro cytotoxic activity against mouse L-1210 leukemia cell line; type: functional, cell-based

Compound	logP [1]	pIC50 ([2]; Homo sapiens, HL-60)	pIC50 ([3]; Mus musculus, L1210)	pIC50 ([2]; hl-60)	pIC50 ([3]; l1210)
C=C1C[C@](C)(CO)OC1=O	0.44	4.29	4.57	–	–
C=C1C[C@H]([C@H](O)CCC)OC1=O	1.59	4.28	4.73	–	–
C=C1C[C@H]([C@@H](O)CCC)OC1=O	–	4.28	4.77	–	–
CARBOPLATIN	–	–	–	5.54	5.01
C=C1C[C@H]([C@@H](O)c2ccccc2)OC1=O	–	4.39	5.12	–	–
C=C1C[C@H]([C@H](C)O)OC1=O	–	4.33	4.76	–	–
C=C1C[C@H]([C@H](O)c2ccccc2)OC1=O	1.8	4.44	5.16	–	5.10
C=C1C[C@H]([C@@H](C)O)OC1=O	0.55	4.33	4.71	–	–
